pIC50: −log10 of the molar value.
Tests used:
[1] = system: Plasmodium falciparum; test: Antimalarial activity against chloroquine-sensitive Plasmodium falciparum HB3 after 72 hrs; assay type: functional, organism-based; details: HB3, 72 h
Outline: (§1)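 SYBR Green I growth assay. Sorbitol-synchronized P. falciparum cultures (>95% ring stage) at final 1% hematocrit and 0.5% parasitemia, exposed to drug dilutions in complete medium for 72 h at 37 °C. Dye added, then 1 h at 37 °C; fluorescence read at 490 nm excitation / 530 nm emission. Each dilution run in triplicate; IC50 averaged over ≥2 separate assays. RI relates Dd2 IC50 to HB3 IC50.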

[2] = system: Plasmodium falciparum; test: Antimalarial activity against chloroquine-resistant Plasmodium falciparum Dd2 after 72 hrs; assay type: functional, organism-based; details: Dd2, 72 h; outline: as §1
[3] = Resistant index, IC50 for chloroquine-resistant Plasmodium falciparum Dd2 to IC50 for chloroquine-sensitive Plasmodium falciparum HB3; assay type: functional; outline: as §1

Structure (SMILES)	pIC50 [1]	pIC50 [2]	Ratio IC50 [3]
CN1CCOc2cc(S(=O)(=O)NCCCNc3ccnc4cc(Cl)ccc34)ccc21	6.02	< 6.00	–
COc1cc([N+](=O)[O-])ccc1NC(=O)NCCCNc1ccnc2cc(Cl)ccc12	6.55	< 6.00	–
CCN(CCCCCCNc1ccnc2cc(Cl)ccc12)CCNS(=O)(=O)c1cccc2c(N(C)C)cccc12	6.57	6.83	0.5
O=C(NCCCNc1ccnc2cc(Cl)ccc12)C(F)(F)C(F)(F)C(F)(F)F	6.63	6.56	1.2
O=C(NCCCNc1ccnc2cc(Cl)ccc12)c1ccccc1Nc1cccc2ccccc12	< 6.00	< 6.00	–
O=C(NCCCNc1ccnc2cc(Cl)ccc12)c1ccc(O)nc1	< 6.00	< 6.00	–
O=S(=O)(NCCCNc1ccnc2cc(Cl)ccc12)c1cccc2cccnc12	6.34	6.22	1.3
CCN(CCNc1ccnc2cc(Cl)ccc12)CCNS(=O)(=O)c1cccc2cccnc12	6.51	6.35	1.4
CCN(CC)CCC(=O)NCCCCCNc1ccnc2cc(Cl)ccc12	7.80	6.17	41.2
COc1ccccc1NC(=O)NCCCNc1ccnc2cc(Cl)ccc12	6.44	6.27	1.5
O=C(NCCCNc1ccnc2cc(Cl)ccc12)c1ccccc1NCCc1ccccc1	< 6.00	< 6.00	–
O=C(NCCCNc1ccnc2cc(Cl)ccc12)C(F)(F)C(F)(F)C(F)(F)C(F)(F)C(F)(F)C(F)(F)C(F)(F)F	6.78	6.71	1.2
CCN(CCCCNc1ccnc2cc(Cl)ccc12)CCNS(=O)(=O)c1cccc2c(N(C)C)cccc12	7.09	6.90	1.5
O=C(NCCCNc1ccnc2cc(Cl)ccc12)c1cccnc1	< 6.00	< 6.00	–
CCN(CCNC(=O)c1c(F)c(F)c(F)c(F)c1F)CCNc1ccnc2cc(Cl)ccc12	6.93	6.50	2.7
CCN(CCNc1ccnc2cc(Cl)ccc12)CCNS(=O)(=O)c1cccnc1	6.91	6.29	4.1
O=C(NCCCNc1ccnc2cc(Cl)ccc12)c1ccccc1Sc1ccccc1	< 6.00	< 6.00	–
CC(C)(C)OC(=O)N[C@@H](CCCCNC(=O)OCc1ccccc1)C(=O)NCCCNc1ccnc2cc(Cl)ccc12	6.04	< 6.00	–
CC(C)(C)OC(=O)N[C@@H](Cc1c[nH]c2ccccc12)C(=O)NCCCNc1ccnc2cc(Cl)ccc12	6.32	< 6.00	–
CN(C)c1ccc(NC(=S)NCCCNc2ccnc3cc(Cl)ccc23)cc1	6.57	6.32	1.8
O=C(NCCCNc1ccnc2cc(Cl)ccc12)c1cc(C(F)(F)F)cc(C(F)(F)F)c1	6.84	6.63	1.6
COc1cc([N+](=O)[O-])ccc1NC(=S)NCCCNc1ccnc2cc(Cl)ccc12	6.68	6.10	3.9
CC(C)(C)OC(=O)N1CCC[C@H]1C(=O)NCCCNc1ccnc2cc(Cl)ccc12	< 6.00	< 6.00	–
CCN(CCCCCNc1ccnc2cc(Cl)ccc12)CCNS(=O)(=O)c1cccc2c(N(C)C)cccc12	7.15	6.94	1.7
CCN(CCNC(=O)c1ccc(F)cc1NCc1ccccc1)CCNc1ccnc2cc(Cl)ccc12	7.10	6.70	2.5

Structure (SMILES)	pIC50 [1]	pIC50 [2]	Ratio IC50 [3]
CN(C)c1cccc2c(S(=O)(=O)NCCCNc3ccnc4cc(Cl)ccc34)cccc12	6.12	6.02	1.3
CN(C)c1ccc(NC(=S)NCCCNc2ccnc3cc(Cl)ccc23)c2ccccc12	6.54	6.22	2.1
CN(C)c1ccc(NC(=O)NCCCNc2ccnc3cc(Cl)ccc23)cc1	6.36	6.17	1.6
O=C(NCCCNc1ccnc2cc(Cl)ccc12)c1ccccc1SC1CCCCC1	< 6.00	< 6.00	–
CCN(CC)CCC(=O)NCCNc1ccnc2cc(Cl)ccc12	7.49	6.12	24.1
COc1ccc(NC(=S)NCCCNc2ccnc3cc(Cl)ccc23)cc1	6.64	6.45	1.5
O=C(NCCCNc1ccnc2cc(Cl)ccc12)c1ccc(F)cc1NCc1ccccc1	< 6.00	6.52	–
CCN(CCNc1ccnc2cc(Cl)ccc12)CCNS(=O)(=O)c1ccc2c(c1)OCCN2C	6.77	6.54	1.7
CCN(CCNC(=O)C(F)(F)C(F)(F)C(F)(F)C(F)(F)C(F)(F)C(F)(F)C(F)(F)F)CCNc1ccnc2cc(Cl)ccc12	7.14	7.06	1.2
O=C(CCc1nc2ccccc2[nH]1)NCCCNc1ccnc2cc(Cl)ccc12	6.12	< 6.00	–
CCN(CC)CCC(=O)NCCCNc1ccnc2cc(Cl)ccc12	7.64	6.25	24.4
Nc1ccc(N)c(C(=O)NCCCNc2ccnc3cc(Cl)ccc23)c1	6.75	6.19	3.6
O=S(=O)(NCCCNc1ccnc2cc(Cl)ccc12)c1ccc(Oc2ccccc2)nc1	< 6.00	< 6.00	–
CCN(CCNc1ccnc2cc(Cl)ccc12)CCNS(=O)(=O)c1cccc2c(N(C)C)cccc12	7.74	7.64	1.3
CCN(CC)CCC(=O)NCCCCCCNc1ccnc2cc(Cl)ccc12	7.55	6.41	12.9
CCN(CCNC(=O)c1cc(C(F)(F)F)cc(C(F)(F)F)c1)CCNc1ccnc2cc(Cl)ccc12	7.01	6.86	1.4
CCN(CCCC(C)Nc1ccnc2cc(Cl)ccc12)CCNS(=O)(=O)c1cccc2c(N(C)C)cccc12 (stereo not given)	6.66	6.59	1.2
CCN(CCNc1ccnc2cc(Cl)ccc12)CCNS(=O)(=O)c1ccc(Oc2ccccc2)nc1	6.85	6.56	2
CCN(CCCNc1ccnc2cc(Cl)ccc12)CCNS(=O)(=O)c1cccc2c(N(C)C)cccc12	6.94	6.39	3.6
CN(C)c1cccc(C(=O)NCCCNc2ccnc3cc(Cl)ccc23)c1	6.35	6.10	1.8
CCN(CC)CCC(=O)NCCCCNc1ccnc2cc(Cl)ccc12	7.54	< 6.00	–
COc1ccc(NC(=O)NCCCNc2ccnc3cc(Cl)ccc23)cc1	6.50	6.22	1.9
CC(C)(C)OC(=O)N[C@H](Cc1c[nH]c2ccccc12)C(=O)NCCCNc1ccnc2cc(Cl)ccc12	6.30	6.12	1.5
CCN(CCNC(=O)C(F)(F)C(F)(F)C(F)(F)F)CCNc1ccnc2cc(Cl)ccc12	6.74	6.25	3.1
O=C(NCCCNc1ccnc2cc(Cl)ccc12)c1c(F)c(F)c(F)c(F)c1F	6.56	6.29	1.9
